Test results reported in ChEMBL document CHEMBL2385062, “Metabolism of a potent neuroprotective hydrazide” (Bioorg Med Chem, 2013).

What was measured:
[1] = Neuroprotective activity in human MC65 cells expressing C-terminal 99 amino acids from […] assessed as reduction in intracellular amyloid beta toxicity after 4 days by MTT assay; type: functional, cell-based; settings: MC65, 96 h
How it was run: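 MC65 cells from confluent cultures were plated at 4 × 10⁵ per 35 mm dish with compounds. Tetracycline was kept present (no induction) or omitted (APP-C99 induced). After 4 days, viability was read by MTT and expressed relative to plus-tetracycline controls. EC50 was calculated from concentration–response curves.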

[2] = Neuroprotective activity in rat primary cortical neurons assessed as reduction in trophic factor withdrawal after 2 days by fluorescent live-dead assay; type: functional, cell-based; settings: cerebral cortex neuron
How it was run: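 Cortical neurons from E18 rat embryos were plated at low density (1 × 10⁶ per 35 mm dish) in serum-free DMEM/F12 with N2 supplement plus compounds. After 2 days, viability was scored with a fluorescent live-dead assay as the percentage of input cells surviving. EC50 was derived from the concentration–response curves.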

HT-22 = assay: Neuroprotective activity in mouse HT22 cells assessed as reduction in glutamate-induced oxidative stress incubated for 30 mins prior to glutamate-challenge measured after 20 hrs by MTT assay
Plasma [3] = assay: Drug metabolism in mouse plasma assessed as formation of 3-methoxy benzaldehyde at 5 uM by LC/MS/MS analysis; type: ADME, cell-free
[4] = Drug metabolism in mouse liver microsomes assessed as formation of 3-methoxy benzaldehyde at 5 uM by LC/MS/MS analysis; type: ADME, Microsome
How it was run: (§1)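 Parent at 5 µM was incubated with human or mouse liver microsomes, then extracted with ethyl acetate at zero time or after 5 min. Extracts were separated on a C18 reverse-phase HPLC column and analysed by LC/MS/MS in positive mode over m/z 50–1000. Metabolites were characterised from EPI-scan product ion spectra and CID pathways.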

Blood [5] = assay: Drug metabolism in BALB/c mouse blood assessed as (E)-N-(2,4-dimethylphenyl)-2,2,2-trifluoro-N'-(3-hydroxybenzyli-dene)acetohydrazide retention time at 20 mg/kg, iv administered in corn oil by LC/MS/MS analysis; type: ADME, organism-based; parameters: dose 20 mg/kg, route intravenous; settings: in vivo
How it was run: (§2)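 Mice received parent at 20 mg/kg iv, and blood was sampled 20 min later. Metabolites were identified by the same ethyl acetate extraction and LC/MS/MS workflow as for microsomes, using a polar reverse-phase column. Mass shifts were assigned to biotransformations.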

[6] = Drug metabolism in mouse liver microsomes assessed as (E)-N'-(3,4-dihydroxybenzylidene)-N-(2,4-dimethylphenyl)-2,2,2-trifluoroacetohydrazide retention time at 5 uM by LC/MS/MS analysis; type: ADME, Microsome; how it was run: as §1
[7] = Half life in BALB/c mouse brain at 20 mg/kg, orally administered in corn oil by LC/MS/MS analysis; settings: po
Liver microsomes [8] = assay: Drug metabolism in human liver microsomes assessed as formation of (E)-N-(2,4-dimethylphenyl)-2,2,2-trifluoro-N'-(3-hydroxybenzyli-dene)acetohydrazide at 5 uM by LC/MS/MS analysis; type: ADME, Microsome; how it was run: as §1
Liver microsomes [9] = assay: Drug metabolism in human liver microsomes assessed as formation of (E)-2,2,2-trifluoro-N-(4-(hydroxymethyl)-2-methylphenyl)-N'-(3-methoxybenzylidene)acetohydrazide at 5 uM by LC/MS/MS analysis; type: ADME, Microsome; how it was run: as §1
[10] = Drug metabolism in mouse liver microsomes assessed as (E)-N-(2,4-dimethylphenyl)-2,2,2-trifluoro-N'-(3-hydroxybenzyli-dene)acetohydrazide retention time at 5 uM by LC/MS/MS analysis; type: ADME, Microsome; how it was run: as §1
[11] = Drug metabolism in mouse liver microsomes assessed as (E)-2,2,2-trifluoro-N-(4-(hydroxymethyl)-2-methylphenyl)-N'-(3-methoxybenzylidene)acetohydrazide retention time at 5 uM by LC/MS/MS analysis; type: ADME, Microsome; how it was run: as §1
Plasma [12] = assay: Drug metabolism in mouse plasma assessed as formation of 2,4-dimethylaniline at 5 uM by LC/MS/MS analysis; type: ADME, cell-free
Liver microsomes [13] = assay: Drug metabolism in human liver microsomes assessed as formation of 2,4-dimethylhydrazine at 5 uM by LC/MS/MS analysis; type: ADME, Microsome; how it was run: as §1
Blood [14] = assay: Drug metabolism in BALB/c mouse blood assessed as retention time at 20 mg/kg, iv administered in corn oil by LC/MS/MS analysis; type: ADME, organism-based; parameters: dose 20 mg/kg, route intravenous; settings: in vivo; how it was run: as §2
[15] = Half life in human liver microsomes at 5 uM by LC/MS/MS analysis in presence of NADPH; type: ADME, Microsome
How it was run: (§3)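 Test compound at 5 µM was incubated at 37 °C with 0.5 mg/mL liver microsomes (human or mouse) in 5 mM phosphate buffer, pH 7.3, with or without 1 mM NADPH. Heat-inactivated microsomes (98 °C, 10 min) served as controls. At 0.1, 2, 5, 10 and 20 min, reactions were stopped with three volumes of ethyl acetate and centrifuged. Parent disappearance in the supernatant was followed by LC/MS/MS.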

Plasma [16] = assay: Drug metabolism in mouse plasma assessed as formation of 2,4-dimethylhydrazine at 5 uM by LC/MS/MS analysis; type: ADME, cell-free
Liver microsomes [17] = assay: Drug metabolism in human liver microsomes assessed as formation of 3-methoxy benzaldehyde at 5 uM by LC/MS/MS analysis; type: ADME, Microsome; how it was run: as §1
[18] = Drug metabolism in mouse liver microsomes assessed as formation of 2,4-dimethylhydrazine at 5 uM by LC/MS/MS analysis; type: ADME, Microsome; how it was run: as §1
[19] = Half life in BALB/c mouse blood at 20 mg/kg, orally administered in corn oil by LC/MS/MS analysis; settings: po
Blood [20] = assay: Drug metabolism in BALB/c mouse blood assessed as metabolite BM1 retention time at 20 mg/kg, iv administered in corn oil by LC/MS/MS analysis; type: ADME, organism-based; parameters: dose 20 mg/kg, route intravenous; settings: in vivo; how it was run: as §2
Liver microsomes [21] = assay: Drug metabolism in human liver microsomes assessed as retention time at 5 uM by LC/MS/MS analysis; type: ADME, Microsome; how it was run: as §1
[22] = Drug metabolism in mouse liver microsomes assessed as formation of 2,4-dimethylaniline at 5 uM by LC/MS/MS analysis; type: ADME, Microsome; how it was run: as §1
Liver microsomes [23] = assay: Drug metabolism in human liver microsomes assessed as formation of 2,4-dimethylaniline at 5 uM by LC/MS/MS analysis; type: ADME, Microsome; how it was run: as §1
[24] = Drug metabolism in mouse liver microsomes assessed as metabolite M5 retention time at 5 uM by LC/MS/MS analysis; type: ADME, Microsome; how it was run: as §1
[25] = Half life in mouse liver microsomes at 5 uM by LC/MS/MS analysis in presence of NADPH; type: ADME, Microsome; how it was run: as §3
[26] = Drug metabolism in mouse liver microsomes assessed as retention time at 5 uM by LC/MS/MS analysis; type: ADME, Microsome; how it was run: as §1
[27] = Drug metabolism in mouse liver microsomes assessed as metabolite M4 retention time at 5 uM by LC/MS/MS analysis; type: ADME, Microsome; how it was run: as §1
Blood [28] = assay: Drug metabolism in BALB/c mouse blood assessed as metabolite BM2 retention time at 20 mg/kg, iv administered in corn oil by LC/MS/MS analysis; type: ADME, organism-based; parameters: dose 20 mg/kg, route intravenous; settings: in vivo; how it was run: as §2

Compound `Cc1ccc(N(/N=C/c2ccc(O)c(O)c2)C(=O)C(F)(F)F)c(C)c1` has an EC50 [1] of 0.034 µM, an EC50 [2] of 0.031 µM and an EC50 (HT-22) of 1 µM.
Compound `Cc1ccc(N(/N=C/c2cccc(O)c2)C(=O)C(F)(F)F)c(C)c1` has an EC50 [1] of 0.078 µM, an EC50 [2] of 0.012 µM and an EC50 (HT-22) of 0.185 µM.
Work on `COc1cccc(/C=N/N(C(=O)C(F)(F)F)c2ccc(CO)cc2C)c1` yielded an EC50 [1] of 0.092 µM, an EC50 [2] of 0.32 µM and an EC50 (HT-22) of 0.18 µM.
For `COc1cccc(/C=N/N(C(=O)C(F)(F)F)c2ccc(C)cc2C)c1` [J147], the Drug metabolism (Plasma [3]) was “Not Active”, the Drug metabolism [4] was “Not Active” and the Retention_time (Blood [5]) was 8.04 min. It also gave a Retention_time [6] of 7.6 min, an EC50 [1] of 0.011 µM and a half-life [7] of 2.5 h. For the same compound, the Drug metabolism (Liver microsomes [8]) was “Active”, the Drug metabolism (Liver microsomes [9]) was “Active” and the Retention_time [10] was 8.36 min. The Retention_time [11] was 7.86 min, the EC50 [2] was 0.033 µM and the Drug metabolism (Plasma [12]) was “Not Active”. The EC50 (HT-22) was 0.02 µM, the Drug metabolism (Liver microsomes [13]) was “Not Active” and the Retention_time (Blood [14]) was 9.27 min. For the same compound, the half-life at 5 µM [15] was 4.5 min, the Drug metabolism (Plasma [16]) was “Not Active” and the Drug metabolism (Liver microsomes [17]) was “Not Active”. The Drug metabolism [18] was “Not Active”, the half-life [19] was 2.5 h and the Retention_time (Blood [20]) was 5.35 min. The Retention_time (Liver microsomes [21]) was 10.97 min, the Drug metabolism [22] was “Not Active” and the Drug metabolism (Liver microsomes [23]) was “Not Active”. For the same compound, the Retention_time [24] was 6.82 min, the half-life at 5 µM [25] was < 4 min and the Retention_time [26] was 9.49 min. For the same compound, the Retention_time [27] was 5.96 min and the Retention_time (Blood [28]) was 5.54 min.
